{"data": "Assay results from different studies", "NR4A1": "Nuclear receptor subfamily 4immunitygroup A member 1 (NR4A1, Homo sapiens, UniProt P22736)", "KEAP1": "Kelch-like ECH-associated protein 1 (KEAP1, Homo sapiens, UniProt Q14145)", "folP": "Dihydropteroate synthase (folP, Bacteria, UniProt P0AC13)", "note": "Lines come from different studies, so protocols differ."}
{"Compound": "COc1cccc2c(Nc3ccc4[nH]c(C(=O)N/N=C/c5ccc(SC)cc5)cc4c3)cc(C)nc12", "target": "NR4A1", "assay": "binding, ITC", "measurement": "Kd", "value": "2.3 µM"}
{"Compound": "CN(Cc1cnc2nc(N)nc(N)c2n1)c1ccc(C(=O)N[C@@H](CCC(=O)O)C(=O)O)cc1", "target": "Solute carrier organic anion transporter family member 1B3 (SLCO1B3, Homo sapiens, UniProt Q9NPD5, M233I)", "assay": "transporter uptake, inhibitor, radiometric", "conditions": "2 min", "measurement": "IC50", "value": "> 100 µM"}
{"Compound": "N=C(N)NCCCC(=O)O", "target": "Alkaline phosphatase, tissue-nonspecific isozyme (ALPL, Homo sapiens, UniProt P05186)", "assay": "binding, ITC", "measurement": "Kd", "value": "2 µM"}
{"Compound": "CCCCCCCCC(=O)c1cc(O)c(O)c(O)c1", "target": "NR4A1", "assay": "binding, ITC", "measurement": "Kd", "value": "3.7 µM"}
{"Compound": "COc1cccc2c1C(=O)c1c(O)c3c(c(O)c1C2=O)C[C@@](O)(C(=O)CO)C[C@@H]3O[C@H]1C[C@H](N)[C@H](O)[C@H](C)O1", "target": "Solute carrier organic anion transporter family member 1B3 (SLCO1B3, Homo sapiens, UniProt Q9NPD5)", "assay": "transporter uptake, inhibitor, radiometric", "conditions": "2 min", "measurement": "IC50", "value": "7.7 µM"}
{"Compound": "O=C(O)/C=C/c1ccc(O)c(O)c1", "target": "KEAP1", "assay": "binding, SPR", "measurement": "Kd", "value": "4.9 µM"}
{"Compound": "CC(=O)OCc1nn(C)c2nc(N)[nH]c(=O)c2c1=O", "target": "folP", "assay": "binding, SPR", "measurement": "Kd", "value": "0.0148 µM"}
{"Compound": "C=CS(=O)(=O)c1ccc(Nc2nc(OCC3CCCCC3)c3nc[nH]c3n2)cc1", "target": "KEAP1", "assay": "binding, SPR", "measurement": "Kd", "value": "0.2 µM"}
{"Compound": "OC[C@H]1OC(O)[C@H](O)[C@@H](O)[C@@H]1O (some centres unmarked)", "target": "ATP-dependent RNA helicase DDX18 (Homo sapiens, UniProt Q9NVP1)", "assay": "binding, MST", "measurement": "Kd", "value": "77.2 µM"}
{"Compound": "NC(=O)c1ncn([C@@H]2O[C@H](CO)[C@@H](O)[C@H]2O)n1", "target": "5'-AMP-activated protein kinase catalytic subunit alpha-1 (PRKAA1, Homo sapiens, UniProt Q13131)", "assay": "binding, SPR", "measurement": "Kd", "value": "6.75 µM"}
{"Compound": "CCOC(=O)C(C)c1n[nH]c2nc(N)[nH]c(=O)c2c1=O (centres unmarked)", "target": "folP", "assay": "binding, SPR", "measurement": "Kd", "value": "0.199 µM"}
